This is an account of results in ChEMBL document CHEMBL1153925, “Synthesis, characterization and biological activity of ring-substituted 6-benzylamino-9-tetrahydropyran-2-yl and 9-tetrahydrofuran-2-ylpurine derivatives” (Bioorg Med Chem, 2009).

Data set [1] can be described thus: Stability assessed as compound peak area at pH 3 after 1 hr by HPLC-PDA method. It is filed as physicochemical. The note with it: read-out: Stability. The method, boiled down:
(§1)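 10^-2 M methanol solution diluted to 10^-4 M in McIlvaine buffer at pH 3, 4, 5, 6 or 7, then incubated at 25 °C. Direct injection onto reversed-phase C18 after 1 h and again after 24 h. Methanol/15 mM formic acid (pH 4, ammonium) gradient at 0.3 mL/min, PDA at 270 nm. Parent and released free base (m-topolin) reported as peak area %.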

Data set [2] is described as follows: Stability assessed as free base release at pH 6 after 1 hr by HPLC-PDA method. Format: physicochemical. The note with it: pH 6, 1 h. The essentials:
as §1

The nature of data set [3]: Stability assessed as compound peak area at pH 5 after 24 hrs by HPLC-PDA method. To be noted: read-out: Stability. It is filed as physicochemical. The method, boiled down: as §1
A further data set has as its system Amaranthus. Description: Cytokinin activity in cotyledons assessed as dark induction of betacyanin synthesis at 100 uM relative to 6-benzylaminopurine. Format: functional.
Data set [4] is described as follows: Stability assessed as free base release at pH 4 after 1 hr by HPLC-PDA method. It is filed as physicochemical. To be noted: pH 4, 1 h. The essentials: as §1
Data set [5] is described as follows: Stability assessed as free base release at pH 6 after 24 hr by HPLC-PDA method. It is filed as physicochemical. To be noted: pH 6, 24 h. The method, boiled down:
as §1

A short description of data set [6]: Stability assessed as free base release at pH 7 after 1 hr by HPLC-PDA method. It is filed as physicochemical. To be noted: pH 7, 1 h. The essentials: as §1
Data set [7] is described as follows: Stability assessed as free base release at pH 3 after 1 hr by HPLC-PDA method. The note with it: pH 3, 1 h. Format: physicochemical. The method, boiled down:
as §1

Another data set relates to K562. The data set is described as follows: Cytotoxicity against human K562 cells after 72 hrs by Calcein AM assay. The note with it: K562, 72 h. It is filed as ADME, cell-based.
Data set [8] can be described thus: Stability assessed as compound peak area at pH 7 after 1 hr by HPLC-PDA method. To be noted: read-out: Stability. It is filed as physicochemical. The essentials:
as §1

A short description of data set [9]: Stability assessed as compound peak area at pH 6 after 24 hrs by HPLC-PDA method. It is filed as physicochemical. To be noted: read-out: Stability. The essentials:
as §1

In the next data set the test system is Triticum aestivum. The data set is described as follows: Cytokinin activity in wheat leaf assessed as stimulation of retention of chlorophyll in excised leaves at 0.1 mM relative to 6-benzylaminopurine. Format: functional.
Data set [10] is described as follows: Stability assessed as free base release at pH 7 after 24 hr by HPLC-PDA method. It is filed as physicochemical. The note with it: pH 7, 24 h. The essentials: as §1
Data set [11] is described as follows: Stability assessed as compound peak area at pH 7 after 24 hrs by HPLC-PDA method. It is filed as physicochemical. The note with it: read-out: Stability. The method, boiled down:
as §1

Data set [12] can be described thus: Stability assessed as compound peak area at pH 4 after 24 hrs by HPLC-PDA method. It is filed as physicochemical. The note with it: read-out: Stability. The method, boiled down: as §1
The nature of data set [13]: Stability assessed as compound peak area at pH 4 after 1 hr by HPLC-PDA method. It is filed as physicochemical. To be noted: read-out: Stability. The method, boiled down: as §1
A short description of data set [14]: Stability assessed as compound peak area at pH 3 after 24 hrs by HPLC-PDA method. To be noted: read-out: Stability. Format: physicochemical. The essentials: as §1
Data set [15] can be described thus: Stability assessed as free base release at pH 5 after 1 hr by HPLC-PDA method. Format: physicochemical. The note with it: pH 5, 1 h. The essentials: as §1
Data set [16] can be described thus: Stability assessed as compound peak area at pH 5 after 1 hr by HPLC-PDA method. It is filed as physicochemical. The note with it: read-out: Stability. The method, boiled down:
as §1

Data set [17] deals with Nicotiana tabacum. Description: Cytokinin activity in tobacco callus assessed as stimulation of callus growth at 1 uM relative to 6-benzylaminopurine. Format: functional.
The test system of the next data set is MCF7. The data set is described as follows: Cytotoxicity against human MCF7 cells after 72 hrs by Calcein AM assay. Format: ADME, cell-based. The note with it: MCF7, 72 h.
Data set [18] is described as follows: Stability assessed as compound peak area at pH 6 after 1 hr by HPLC-PDA method. Format: physicochemical. To be noted: read-out: Stability. The essentials: as §1
Data set [19] can be described thus: Stability assessed as free base release at pH 3 after 24 hr by HPLC-PDA method. Format: physicochemical. The note with it: pH 3, 24 h. The essentials: as §1
A short description of data set [20]: Stability assessed as free base release at pH 5 after 24 hr by HPLC-PDA method. To be noted: pH 5, 24 h. It is filed as physicochemical. The essentials: as §1
The nature of data set [21]: Stability assessed as free base release at pH 4 after 24 hr by HPLC-PDA method. To be noted: pH 4, 24 h. Format: physicochemical. The essentials:
as §1

In another data set the test system is BJ. The data set is described as follows: Cytotoxicity against human BJ cells after 72 hrs by MTT assay. It is filed as ADME, cell-based.
The test system of data set [22] is Nicotiana tabacum. Description: Cytokinin activity in tobacco callus assessed as stimulation of callus growth at 10 uM relative to 6-benzylaminopurine. It is filed as functional. The essentials: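 Compounds dissolved in DMSO, diluted with water to 5 × 10^-2 M stock, then diluted in medium to 10^-8 to 10^-4 M. Final DMSO ≤0.2%; solvent control 0.2% DMSO. Readout was cytokinin-dependent tobacco callus growth. Activity is expressed relative to 10^-6 M BAP (=100%) at each compound's optimal concentration. Five replicates per concentration; whole test run at least twice.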

One may read the IC50 as the concentration that inhibits the measured activity by half.

Where only a bound is given, the exact number is not on record here.

Consider `Oc1cccc(CNc2ncnc3c2ncn3C2CCCCO2)c1` (centres undefined), for which the remaining at 1 h in data set [1] was found to be 98.8%; in data set [8] it was 99.9%; in data set [13] it was 99.5%; in data set [16], 99.5%; in data set [18], 99.8%. The Activity in [2] was 0.2%; with Amaranthus, 100%; in data set [4], 0.5%; in [5], 0.7%; in [6], 0.1%; in [7] it was 1.2%. For the same compound, the Activity was 140% with Triticum aestivum; 0.2% in data set [10]; 0.5% in data set [15]; 95% with Nicotiana tabacum [17]; 60.4% in data set [19]; 0.8% in data set [20]. Moreover, the Activity in data set [21] turned out to be 6.1%. In addition, the remaining at 24 h in data set [3] came out at 99.2%; in data set [9], 99.3%; in data set [11], 99.8%; in data set [12] it was 93.9%; in data set [14], 39.6%. For the same compound, the half-maximal inhibitory concentration (IC50) was 81 µM with K562, more than 100 µM in the data set on MCF7 and more than 100 µM in the data set with BJ.
With `COc1ccc(OC)c(CNc2ncnc3c2ncn3C2CCCCO2)c1` (centres undefined), the values for the Activity in the data set on Amaranthus, in the data set with Triticum aestivum and in the data set with Nicotiana tabacum [22] were 28%, 19% and 42%, respectively. Also, the values for the IC50 in the data set with K562, with MCF7 and in the data set on BJ were 16.5 µM, 25.4 µM and more than 100 µM, respectively.
Turning to `Oc1ccc(CNc2ncnc3c2ncn3C2CCCCO2)cc1` (centres undefined), the Activity in the data set with Amaranthus is reported as 34%; in the data set with Triticum aestivum, 4%; in the data set with Nicotiana tabacum [22] it was 20%. Also, the half-inhibitory concentration (IC50) in the data set with K562, in the data set with MCF7 and in the data set on BJ was more than 100 µM throughout.
Turning to `Oc1cccc(CNc2ncnc3c2ncn3C2CCCO2)c1` (centres undefined), the remaining at 1 h in data set [1] was 63.8%; in data set [8] it was 99.7%; in [13] it was 97.2%; in data set [16], 99.5%; in [18], 99.6%. The Activity in data set [2] was found to be 0.4%; in the data set on Amaranthus, 82%; in data set [4], 2.8%; in [5], 0.6%; in data set [6] it was 0.3%; in data set [7] it was 36.2%. Besides, the Activity with Triticum aestivum was 131%; in [10], 0.3%; in data set [15], 0.5%; in the data set with Nicotiana tabacum [17], 87%; in data set [19] it was 99.7%; in data set [20], 9.2%. Also, in [21], the Activity came out at 62.5%. The remaining at 24 h came to 90.8% in data set [3]; 99.4% in data set [9]; 99.7% in [11]; 37.5% in [12]; 0.3% in data set [14]. The IC50 in the data set with K562, in the data set on MCF7 and with BJ was more than 100 µM each time.
Consider `COc1ccc(OC)c(CNc2ncnc3c2ncn3C2CCCO2)c1` (centres undefined), for which the Activity in the data set with Amaranthus was determined as 41%; with Triticum aestivum, 41%; with Nicotiana tabacum [22], 61%. Moreover, the IC50 in the data set with K562, in the data set with MCF7 and with BJ was more than 50 µM in each case.
For the compound `Oc1cc(O)cc(CNc2ncnc3c2ncn3C2CCCCO2)c1` (centres undefined), the results for the Activity in the data set with Amaranthus, in the data set with Triticum aestivum and in the data set with Nicotiana tabacum [22] were 33%, 15% and 36%, respectively. Besides, the 50% inhibitory concentration (IC50) in the data set on K562, with MCF7 and with BJ was more than 100 µM each time.
As to `Oc1ccc(CNc2ncnc3c2ncn3C2CCCO2)cc1` (centres undefined), the Activity was determined as 10% in the data set on Amaranthus, 8% in the data set on Triticum aestivum and 19% in the data set on Nicotiana tabacum [22]. Moreover, the IC50 with K562, in the data set with MCF7 and in the data set on BJ was more than 100 µM throughout.
Take `COc1ccccc1CNc1ncnc2c1ncn2C1CCCO1` (centres undefined): the Activity with Amaranthus came to 107%; in the data set with Triticum aestivum it was 72%; in the data set with Nicotiana tabacum [22], 91%. Moreover, the half-inhibitory concentration (IC50) in the data set with K562, in the data set on MCF7 and with BJ was more than 100 µM each time.
`Oc1ccccc1CNc1ncnc2c1ncn2C1CCCCO1` (centres undefined): the figures for the Activity in the data set on Amaranthus, with Triticum aestivum and in the data set on Nicotiana tabacum [22] were 46%, 31% and 37%, respectively. Further, the IC50 in the data set on K562, with MCF7 and in the data set with BJ was more than 100 µM in each case.
